Experimental data taken from ChEMBL document CHEMBL3272019, “Synthesis and some properties and antitumor effects of the actinomycin lactam analog, (di(1-L-alpha, beta-diaminopropionic))actinomycin D1” (1976).
Values after ≈ are worked out from the molar mass of the structure shown. Active and inactive are the calls of the source. The rule behind the calls is not given here.

Tests used:
L1210 [1] = assay: Antitumor activity against mouse L1210 cells allografted in BDF1 mouse assessed as increase in lifespan at 0.15 mg/kg/injection, ip administered intermittently on days 1, 5 and 9; format: functional; settings: route intraperitoneal
L1210 [2] = assay: Antitumor activity against mouse L1210 cells allografted in BDF1 mouse assessed as increase in life span at 0.0125 mg/kg/injection, ip administered daily for 9 days; format: functional; settings: 216 h, route intraperitoneal
Staphylococcus aureus = assay: Antibacterial activity against Penicillin-resistant Staphylococcus aureus assessed as growth inhibition; format: functional
Calf thymus DNA [3] = assay: Binding affinity to calf thymus DNA at 37.1 uM by visible and near-UV CD spectrophotometry; format: nucleic-acid assay; settings: Bos taurus
Summary of the method: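 Visible/near-UV CD of 37.1 µM drug, free and with calf thymus DNA at 0.53 mM nucleotide phosphorus, in 0.01 M sodium phosphate pH 7.0 at about 23°. Tandem 1-cm quartz cells were used. Concentration was fixed from absorbance at 440 nm (ε 23585 M⁻¹ cm⁻¹).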

B16 [4] = assay: Antitumor activity against mouse B16 cells allografted in BDF1 mouse assessed as mean survival time at 0.05 mg/kg/injection, ip administered as single dose (reference value: 28 days); format: functional; settings: route intraperitoneal
Summary of the method: (§1)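 B16 melanoma in mice, standard screening method. Schedules were daily on days 1–9, on days 1, 5 and 9, or a single day-1 injection, each over a four- to fivefold dose range. Survival time (range of individual deaths) was recorded, percent increase in life-span computed against untreated controls, and survivors tallied.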

P388 [5] = assay: Antitumor activity against mouse P388 cells allografted in BDF1 mouse assessed as increase in life span at 0.15 mg/kg/injection, ip administered intermittently on days 1, 5 and 9 measured on day 60; format: functional; settings: 1440 h, route intraperitoneal
Summary of the method: (§2)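 P388 leukaemia: 10⁶ cells implanted ip on day 0 into groups of eight male BDF mice. Dosing was ip daily on days 1–9, on days 1, 5 and 9, or as a single day-1 dose, over four- to fivefold dose ranges. Median survival time (range of deaths) and percent increase in life-span were recorded, with survivors/total counted at day 60.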

B16 [6] = assay: Antitumor activity against mouse B16 cells allografted in BDF1 mouse assessed as mean survival time at 0.05 mg/kg/injection, ip administered daily for 9 days (reference value: 28 days); format: functional; settings: route intraperitoneal; summary of the method: as §1
P388 [7] = assay: Antitumor activity against mouse P388 cells allografted in BDF1 mouse assessed as mean survival time at 0.15 mg/kg/injection, ip administered intermittently on days 1, 5 and 9 (reference value: 10.5 days); format: functional; settings: route intraperitoneal; summary of the method: as §2
L1210 [8] = assay: Antitumor activity against mouse L1210 cells allografted in BDF1 mouse assessed as mean survival time at 0.15 mg/kg/injection, ip administered intermittently on days 1, 5 and 9 (reference value: 9.6 days); format: functional; settings: route intraperitoneal
B16 [9] = assay: Antitumor activity against mouse B16 cells allografted in BDF1 mouse assessed as increase in life span at 0.075 mg/kg/injection, ip administered intermittently on days 1, 5 and 9 measured on day 60; format: functional; settings: 1440 h, route intraperitoneal; summary of the method: as §1
B16 [10] = assay: Antitumor activity against mouse B16 cells allografted in BDF1 mouse assessed as mean survival time at 0.075 mg/kg/injection, ip administered intermittently on days 1, 5 and 9 (reference value: 28 days); format: functional; settings: route intraperitoneal; summary of the method: as §1
B16 [11] = assay: Antitumor activity against mouse B16 cells allografted in BDF1 mouse assessed as increase in life span at 0.05 mg/kg/injection, ip administered daily for 9 days measured on day 60; format: functional; settings: route intraperitoneal; summary of the method: as §1
P388 [12] = assay: Antitumor activity against mouse P388 cells allografted in BDF1 mouse assessed as increase in life span at 0.2 mg/kg/injection, ip administered as single dose measured on day 60; format: functional; settings: 1440 h, route intraperitoneal; summary of the method: as §2
[13] = test system: Pseudoalteromonas phage PM2; assay: Binding affinity to bacteriophage PM2 DNA at 25 uM by visible and near-UV CD spectrophotometry
Summary of the method: (§3)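 CD spectra, visible and near-UV, of 25.0 µM drug alone and with DNA (calf thymus or PM2, 0.52 mM as nucleotide phosphorus) in 0.01 M sodium phosphate, pH 7.0. Recorded at about 23° in tandem 1-cm cylindrical quartz cells. Drug concentration was set spectrophotometrically at 440 nm.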

B16 [14] = assay: Antitumor activity against mouse B16 cells allografted in BDF1 mouse assessed as increase in life span at 0.05 mg/kg/injection, ip administered as single dose measured on day 60; format: functional; settings: 1440 h, route intraperitoneal; summary of the method: as §1
L1210 [15] = assay: Antitumor activity against mouse L1210 cells allografted in BDF1 mouse assessed as increase in life span at 0.2 mg/kg/injection, ip administered as single dose; format: functional; settings: route intraperitoneal
Calf thymus DNA [16] = assay: Binding affinity to calf thymus DNA at 25 uM by visible and near-UV CD spectrophotometry; format: nucleic-acid assay; settings: Bos taurus; summary of the method: as §3
P388 [17] = assay: Antitumor activity against mouse P388 cells allografted in BDF1 mouse assessed as mean survival time at 0.2 mg/kg/injection, ip administered as single dose (reference value: 10.5 days); format: functional; settings: route intraperitoneal; summary of the method: as §2
Sarcina = assay: Antibacterial activity against Sarcina subflava assessed as growth inhibition; format: functional
L1210 [18] = assay: Antitumor activity against mouse L1210 cells allografted in BDF1 mouse assessed as mean survival time at 0.2 mg/kg/injection, ip administered as single dose (reference value: 9.6 days); format: functional; settings: route intraperitoneal
Bacillus subtilis = assay: Antibacterial activity against Bacillus subtilis Marburg assessed as growth inhibition; format: functional
P388 [19] = assay: Antitumor activity against mouse P388 cells allografted in BDF1 mouse assessed as increase in life span at 0.1 mg/kg/injection, ip administered daily for 9 days measured on day 60; format: functional; settings: route intraperitoneal; summary of the method: as §2
P388 [20] = assay: Antitumor activity against mouse P388 cells allografted in BDF1 mouse assessed as mean survival time at 0.1 mg/kg/injection, ip administered daily for 9 days (reference value: 10.5 days); format: functional; settings: route intraperitoneal; summary of the method: as §2
L1210 [21] = assay: Antitumor activity against mouse L1210 cells allografted in BDF1 mouse assessed as mean survival time at 0.0125 mg/kg/injection, ip administered daily for 9 days (reference value: 9.6 days); format: functional; settings: route intraperitoneal

SMILES: Cc1c2oc3c(C)ccc(C(=O)N[C@H]4CNC(=O)[C@H](C(C)C)N(C)C(=O)CN(C)C(=O)[C@@H]5CCCN5C(=O)[C@@H](C(C)C)NC4=O)c3nc-2c(C(=O)N[C@H]2CNC(=O)[C@H](C(C)C)N(C)C(=O)CN(C)C(=O)[C@@H]3CCCN3C(=O)[C@@H](C(C)C)NC2=O)c(N)c1=O
- ILS at 0.15 mg/kg (L1210 [1]): 14%
- ILS at 0.0125 mg/kg (L1210 [2]): 17%
- MIC (Staphylococcus aureus): 0.35 µg/mL (≈ 0.286 µM)
- Activity (Calf thymus DNA [3]): Active
- MST (B16 [4]): 29 days
- ILS at 0.15 mg/kg (P388 [5]): 33%
- MST (B16 [6]): 30 days
- MST (P388 [7]): 14 days
- MST (L1210 [8]): 11 days
- ILS at 0.075 mg/kg (B16 [9]): 14%
- MST (B16 [10]): 32 days
- ILS at 0.05 mg/kg (B16 [11]): 7%
- ILS at 0.2 mg/kg (P388 [12]): 33%
- Activity [13]: Active
- ILS at 0.05 mg/kg (B16 [14]): 4%
- ILS at 0.2 mg/kg (L1210 [15]): 22%
- Activity (Calf thymus DNA [16]): Active
- MST (P388 [17]): 14 days
- MIC (Sarcina): 0.35 µg/mL (≈ 0.286 µM)
- MST (L1210 [18]): 11.8 days
- MIC (Bacillus subtilis): 0.9 µg/mL (≈ 0.734 µM)
- IC50 (Bacillus subtilis; read-out: ID50 (the source's name)): 0.4 µg/mL (≈ 0.326 µM)
- ILS at 0.1 mg/kg (P388 [19]): 38%
- MST (P388 [20]): 14.5 days
- MST (L1210 [21]): 11.2 days
